Results from ChEMBL document CHEMBL6071149, “Synthesis and photo-induced anticancer activity of new 2-phenylethenyl-1H-benzo[e]indole dyes” (Eur J Med Chem, 2024).
Calls of active or inactive are those of the source. The calls are words filed in the database; no cut-off is given here.

What was measured:
G-361 [1] = test: Cytotoxicity against human G361 cells pretreated for 4 hrs followed by light irradiation of 10 J/cm2 at 414 nm measured after 20 hrs by MTT assay; assay type: functional, cell-based; conditions: G-361, light or radiation study
In short: (§1)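 Cells grown in phenol red-free DMEM with 10 % FBS, penicillin/streptomycin, 37 °C, 5 % CO₂. Compound added 24 h after plating and incubated 4 h. Irradiated cells received 414 nm LED light at 20 mW/cm², 10 J/cm², then were incubated 20 h or 68 h more. Dark plates were run in parallel without irradiation. MTT was added for 4 h, formazan dissolved in 10 % SDS, absorbance read at 570 nm. EC50 ± SD.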

[2] = Cytotoxicity against human ARN-8 cells-derived from human A375 cells under dark condition measured after 24 hrs by MTT assay; assay type: functional, cell-based; conditions: ARN-8 cell; in short: as §1
[3] = (§2) Selectivity ratio of EC50 for human G361 cells under dark condition measured after 72 hrs by MTT assay to EC50 for human G361 cells pretreated for 4 hrs followed by light irradiation of 10 J/cm2 at 414 nm measured after 68 hrs by MTT assay; assay type: functional
In short: (§3)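 Ratio of dark EC50 to EC50 after 414 nm irradiation (10 J/cm²). MTT read-out; compound exposure 4 h before irradiation. Each dark value is paired with the matching post-irradiation incubation (20 h or 68 h).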

[4] = as §2, with “ARN-8 cells-derived from human A375” for “G361”; assay type: functional, ARN-8 cell; in short: as §3
ARN-8 cell [5] = test: Induction of ROS production in human ARN-8 cells-derived from human A375 cells pretreated for 4 hrs followed by light irradiation of 5 to 10 J/cm2 measured immediately by CM-H2DCFA probe based analysis; assay type: functional; conditions: dose <= 4.0 µM
In short: (§4)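 Cells loaded next day with 5 µM CM-H₂DCFDA for 30 min, then placed in prewarmed PBS with 5 mM glucose. Compound exposure 4 h, followed by 414 nm irradiation at 5 or 10 J/cm²; dark samples run in parallel. Fluorescence read immediately at 492/530 nm. NAC (5 mM) pretreatment for 10 min gave negative controls. RFU normalised to untreated dark control.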

G-361 [6] = test: Induction of ROS production in human G361 cells upto 4 uM treated for 4 hrs under dark condition by CM-H2DCFA probe based analysis; assay type: functional, cell-based; in short: as §4
G-361 [7] = test: Induction of ROS production in human G361 cells upto 4 uM pretreated for 4 hrs followed by light irradiation of 5 to 10 J/cm2 measured immediately in presence of N-acetylcysteine by CM-H2DCFA probe based analysis; assay type: functional, cell-based; in short: as §4
[8] = Induction of singlet oxygen generation in aqueous solution at 5 uM at light irradiation of 10 J/cm2; assay type: functional
In short: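 Water solutions of compound mixed with SOSG, DHR123 or HPF probe, each at a final 5 µM, without cells or medium. Irradiated with blue light at 10 J/cm² and fluorescence read immediately at 490/525 nm.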

ARN-8 cell [9] = test: Induction of oxidative stress in human ARN-8 cells-derived from human A375 cells assessed as increase in HO-1 level upto 4 uM under dark condition by immunoblot analysis; assay type: functional, cell-based
G-361 [10] = test: Induction of apoptosis in human G361 cells assessed as increase in cleaved pro-caspase-9 level upto 4 uM pretreated for 4 hrs followed by light irradiation of 10 J/cm2 at 414 nm measured after 20 hrs by Western blot analysis; assay type: functional, cell-based; conditions: time 24.0 hrs
In short: (§5)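 Compound exposure 4 h, then 414 nm irradiation, then 20 h further incubation. Lysates made in RIPA buffer, separated by SDS-PAGE and blotted to nitrocellulose. Primary antibodies in TBS with 4 % BSA and 0.1 % Tween 20, incubated overnight. Peroxidase secondary antibody with chemiluminescent detection. GAPDH served as loading control.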

G-361 [11] = test: Induction of apoptosis in human G361 cells assessed as decrease in Bcl-2 level upto 4 uM pretreated for 4 hrs followed by light irradiation of 10 J/cm2 at 414 nm measured after 20 hrs by Western blot analysis; assay type: functional, cell-based; conditions: time 24.0 hrs; in short: as §5
G-361 [12] = test: Induction of apoptosis in human G361 cells assessed as decrease in Mcl-1 level upto 4 uM pretreated for 4 hrs followed by light irradiation of 10 J/cm2 at 414 nm measured after 20 hrs by Western blot analysis; assay type: functional, cell-based; conditions: time 24.0 hrs; in short: as §5
ARN-8 cell [13] = test: Induction of apoptosis in human ARN-8 cells-derived from human A375 cells assessed as increase in cleaved pro-caspase-9 level upto 4 uM pretreated for 4 hrs followed by light irradiation of 10 J/cm2 at 414 nm measured after 20 hrs by Western blot analysis; assay type: functional, cell-based; conditions: time 24.0 hrs; in short: as §5
ARN-8 cell [14] = test: Induction of apoptosis in human ARN-8 cells-derived from human A375 cells assessed as decrease in Bcl-2 level upto 4 uM pretreated for 4 hrs followed by light irradiation of 10 J/cm2 at 414 nm measured after 20 hrs by Western blot analysis; assay type: functional, cell-based; conditions: time 24.0 hrs; in short: as §5
ARN-8 cell [15] = test: Induction of apoptosis in human ARN-8 cells-derived from human A375 cells assessed as increase in cleaved BAX level upto 4 uM pretreated for 4 hrs followed by light irradiation of 10 J/cm2 at 414 nm measured after 20 hrs by Western blot analysis; assay type: functional, cell-based; conditions: time 24.0 hrs; in short: as §5
G-361 [16] = test: Induction of cell cycle arrest in human G361 cells assessed as increase in cell population at sub-G1 phase at 0.5 to 1 uM pretreated for 4 hrs followed by light irradiation of upto 10 J/cm2 at 414 nm measured after 20 hrs by flow cytometry; assay type: functional, cell-based; conditions: dose 0.5-1 µM, time 24.0 hrs
In short: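 Compound exposure 4 h (0.5 or 1 µM), then irradiation at increasing blue-light doses, then 20 h further incubation. Cells stained with propidium iodide; DNA content measured by flow cytometry with a 488 nm laser. Cell-cycle and subG1 distributions analysed.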

G-361 [17] = test: Induction of DNA damage in human G361 cells assessed as increase in H2AX phosphorylation at Ser139 at 0.5 to 1 uM pretreated for 4 hrs followed by light irradiation of upto 10 J/cm2 at 414 nm measured after 20 hrs by Western blot analysis; assay type: functional, cell-based; conditions: dose 0.5-1 µM, time 24.0 hrs; in short: as §5
ARN-8 cell [18] = test: Induction of DNA damage in human ARN-8 cells-derived from human A375 cells assessed as increase in H2AX phosphorylation at Ser139 at 0.5 to 1 uM pretreated for 4 hrs followed by light irradiation of upto 10 J/cm2 at 414 nm measured after 20 hrs by Western blot analysis; assay type: functional, cell-based; conditions: dose 0.5-1 µM, time 24.0 hrs; in short: as §5
ARN-8 cell [19] = test: Induction of cell cycle arrest in human ARN-8 cells-derived from human A375 cells transfected with p53-responsive beta-galactosidase assessed as increase in p53 activation upto 4 uM pretreated for 4 hrs followed by light irradiation of 10 J/cm2 at 414 nm measured after 20 hrs by fluorescence based assay; assay type: functional; conditions: time 24.0 hrs
In short: (§6)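 ARN8 cells stably carrying the p53-responsive pRGΔfoslacZ reporter. Increasing compound concentrations for 4 h, then 414 nm irradiation at 2.5, 5, 7.5 or 10 J/cm², then 20 h further incubation. Cells lysed in 0.3 % Triton X-100. After 10 min, 4-methylumbelliferyl β-D-galactopyranoside added at a final 80 µM for 1 h. Fluorescence read at […].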

ARN-8 cell [20] = test: Downregulation of p53 level in human ARN-8 cells-derived from human A375 cells transfected with p53-responsive beta-galactosidase at higher concentration pretreated for 4 hrs followed by light irradiation of 10 J/cm2 at 414 nm measured after 20 hrs by fluorescence based assay; assay type: functional; conditions: time 24.0 hrs; in short: as §6

For `COc1ccc(/C=C/C2=Nc3ccc4ccccc4c3C2(C)C)cc1[N+](=O)[O-]`, which EC50 (G-361 [1]) is on record?
Its EC50 is 0.6 µM.

What about the EC50 [2] of the same molecule?
The EC50 was 9.2 µM.

What about the “Ratio EC50” value [3] of the same molecule?
Its value is >28.

And the “Ratio EC50” value [4]?
The value was >28.

What about the Activity (ARN-8 cell [5]) of the same molecule?
The Activity was “Dose-Dependent Effect”.

What about the Activity (G-361 [6]) of the same molecule?
The Activity was “inactive”.

What about the Activity (G-361 [7]) of the same molecule?
Its Activity is “inactive”.

What about the Activity [8] of the same molecule?
The Activity was “inactive”.

And the Activity (ARN-8 cell [9])?
Its Activity is “Active”.

And the Activity (G-361 [10])?
Its Activity is “Active”.

And the Activity (G-361 [11])?
Its Activity is “Active”.

What about the Activity (G-361 [12]) of the same molecule?
Its Activity is “Active”.

What about the Activity (ARN-8 cell [13]) of the same molecule?
Its Activity is “Active”.

What about the Activity (ARN-8 cell [14]) of the same molecule?
Its Activity is “Active”.

What about the Activity (ARN-8 cell [15]) of the same molecule?
Its Activity is “Active”.

What about the Activity (G-361 [16]) of the same molecule?
Its Activity is “Active”.

And the Activity (G-361 [17])?
Its Activity is “Active”.

And the Activity (ARN-8 cell [18])?
The Activity was “Active”.

And the Activity (ARN-8 cell [19])?
The Activity was “Active”.

And the Activity (ARN-8 cell [20])?
The Activity was “Active”.
